From PubChem BioAssay
Hits are enriched below; roughly 1.8% of the tested compounds scored in any of these assays.
Tn7 DDE FP: disrupts Tn7 cyclic peptide binding to fibrin D-Dimer-E complex; P02675; FP displacement of FITC-Tn7 peptide from fibrin DD(E); 0% = median of compound wells per plate; inhibition, % at 8.3 µM; 370,000 tested, 0.13% active;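 active = inhibition above the mean of compounds falling within the control limits plus 3 SD of them, cut at about 14% in these data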;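 also: 0% = plate median of compound wells and 100% = 10 µM Aha-Tn7 peptide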
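Assay system: Fibrin-DD(E) protein isolated from polymerized human fibrin clots; read-out basis: percent inhibition; medium: Tris/NaCl/CaCl2 buffer, pH 7.8; signal: FP measurement; incubation: 10 min plus 3 h, room temperature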
Tn6 DDE FP: DD(E)-Tn6 binding inhibition, primary FP screen | P02675 | 370,000 tested, 0.21% active | inhibition, % at 8.3 µM | Fibrin DD(E) TRITC-Tn6 fluorescence polarization displacement;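 active = inhibition above a per-campaign cutoff: mean of compounds within control limits plus 3 SD, cut at about 15% in these data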;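 also: 0% = median of all compound wells on the plate and 100% = blocking peptide control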
CAL PDZ FP-1: blocks peptide binding to human CAL PDZ domain; Q9HD26; purified CAL PDZ, TMR-peptide fluorescence polarization, 1 h; inhibition, % at 20 µM; 330,000 tested, 0.02% active;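 active = highest replicate inhibition of at least 40%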;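 also: plate controls were DMSO neutral control wells for no effect and unlabeled competitor peptide control wells for full effect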
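System: tagged CAL PDZ domain. Schedule: 1 h room-temperature incubation prior to read. Signal: fluorescence polarization (mP). Measure: percent inhibition from loss of millipolarization.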
GRK2 aptamer HTS: human GRK2 inhibition via aptamer displacement. AID 488847. inhibition of aptamer binding, % at 10 µM. bead flow cytometry, FAM-aptamer displacement from GRK2. 330,000 tested, 0.59% active;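 active = inhibition of aptamer binding above 40%, roughly 3 SD of noise, on plates passing a quality check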;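 also: median bead fluorescence of bound FAM aptamer so fluorescent compounds give negative values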
Target sequence (P25098 whole entry, looked up): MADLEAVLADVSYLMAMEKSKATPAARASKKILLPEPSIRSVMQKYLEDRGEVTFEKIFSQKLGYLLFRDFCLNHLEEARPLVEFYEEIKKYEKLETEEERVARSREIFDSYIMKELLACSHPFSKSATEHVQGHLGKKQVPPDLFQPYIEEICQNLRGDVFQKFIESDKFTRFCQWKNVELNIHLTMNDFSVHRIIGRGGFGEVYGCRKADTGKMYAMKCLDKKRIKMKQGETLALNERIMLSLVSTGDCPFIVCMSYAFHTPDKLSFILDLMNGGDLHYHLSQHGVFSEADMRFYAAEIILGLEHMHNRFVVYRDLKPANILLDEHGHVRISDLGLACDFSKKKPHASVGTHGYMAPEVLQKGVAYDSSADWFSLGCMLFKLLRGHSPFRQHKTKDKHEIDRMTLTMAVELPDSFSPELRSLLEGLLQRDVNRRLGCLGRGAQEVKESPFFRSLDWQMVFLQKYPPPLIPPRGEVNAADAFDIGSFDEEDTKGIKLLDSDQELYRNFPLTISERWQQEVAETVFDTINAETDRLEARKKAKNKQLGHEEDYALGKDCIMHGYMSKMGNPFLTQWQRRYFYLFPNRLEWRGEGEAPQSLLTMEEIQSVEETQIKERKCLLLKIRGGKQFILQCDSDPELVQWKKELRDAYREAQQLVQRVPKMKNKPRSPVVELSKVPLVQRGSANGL
CAL PDZ FP-2: blocks peptide binding to the human CAL PDZ domain; 300,000 tested, 0.92% active; purified CAL PDZ, TMR-peptide fluorescence polarization, 1 h; Q9HD26; inhibition, % at 24.9 µM;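 active = mean inhibition of at least 30% with at least half of replicates also reaching 30%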;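 also: 0% = DMSO neutral control and 100% = excess unlabeled competitor peptide PRC23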
ARNT TACC3 PPI: disrupts binding between human ARNT and TACC3 | AlphaScreen His-ARNT PAS-B/GST-TACC3 binding, luminescence; TACC3 fragment carries E629A point mutation | Q9Y6A5 | 390,000 tested, 0.66% active | inhibition, % at 9.99 µM;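 active = mean inhibition of replicates at least 50% and at least half of replicates each reaching 50%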;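 also: 0% = complete ARNT plus TACC3 wells and 100% = ARNT alone without TACC3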
DDE Tn7 confirm: confirmation of inhibitors of Tn7 binding to human fibrin DD(E) | shares compounds with Tn7 DDE FP | FP displacement of TRITC-Tn7 peptide from DD(E); 0% set at plate's compound-well median | inhibition, % at 8.3 µM | 460 tested, 5% active | AID 720628;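 active = inhibition above the campaign cutoff, the mean of compounds within control limits plus 3 SD, cut at about 14% in these data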;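 also: 100% = median FP of high control wells holding Aha-Tn7 inhibitor peptide; displacers lower polarization since freed probe rises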
Tn7 DDE ctr: counter-screen for inhibitors of Tn7 peptide binding to fibrin DD(E) | shares compounds with Tn7 DDE FP | TRITC-Tn7 probe displacement, fluorescence polarization | inhibition, % at 8.3 µM | 460 tested, 3% active | AID 720633;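 active = inhibition above the cutoff, the mean of compounds lying between the control bounds plus 3 SD of those compounds, cut at about 17% in these data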;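 also: 0% = median of compound sample wells and 100% = excess unlabeled Aha-Tn7 peptide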
Starred values were filed as active, the others as inactive; . = no result given.

SMILES	Tn7 DDE FP	Tn6 DDE FP	CAL PDZ FP-1	GRK2 aptamer HTS	CAL PDZ FP-2	ARNT TACC3 PPI	DDE Tn7 confirm	Tn7 DDE ctr
Nc1ccn([C@@H]2O[C@H](C(=O)N[C@H](Cc3ccccc3)C(=O)N3CCN(CC(=O)N4CCCC4)CC3)[C@@H](O)[C@H]2O)c(=O)n1	-1	4	.	.	.	.	.	.
CC(=O)Nc1ccc(-c2csc(NCCc3ccccc3)n2)cc1	17*	6	1	9	0	-1	12	9
O=C(NC(=S)NC1CCSC1=O)c1ccccc1Cl (stereo not drawn)	15*	-2	-1	1	-3	.	4	1
CCOC(=O)CC(NC(=O)Cn1nnc(-c2ccccc2Cl)n1)c1ccc(OC)cc1 (stereo not drawn)	3	1	-4	0	-1	.	.	.
COC(=O)c1cccc(Cn2ccc3ccc(-c4ccc5ccn(C(=O)C6CC6)c5c4)cc32)c1	-3	-1	.	.	.	.	.	.
O=C(NCCCN1CCOCC1)c1ccc(CS(=O)(=O)c2c(Cl)cccc2Cl)o1	9	2	0	0	.	2	.	.
O=C(Nc1ccccc1N1CCCCC1)c1cccc(Cl)c1	14*	0	-1	0	-7	-8	-2	-8
O=S(=O)(c1ccc(SCc2ccc(Br)cc2)nc1)N1CCCCC1	14*	3	-1	.	.	-3	-5	-10
CCC(=O)N1C[C@H]2[C@@H](c3ccccc31)[C@H](CO)N2C(=O)CC	.	.	.	.	.	0	.	.
Nc1cc(N2CCCCC2)c([N+](=O)[O-])cc1Cl	14*	-10	0	3	-6	1	-5	-11
Cn1cnc2c1c(=O)n(Cc1ccccc1)c(=O)n2C	2	-9	0	2	.	-4	.	.
CCCn1c(C2CC(=O)N(c3ccc(C)cc3)C2)nc2ccccc21 (stereo not drawn)	-2	1	-1	0	-3	-1	.	.
COc1ccccc1CNC(=O)C1CCCN(S(=O)(=O)c2cccc3nonc23)C1 (stereo not drawn)	0	-1	-3	1	3	-8	.	.
COc1cccc(/C=N\NC(=O)c2ccc(Cn3cc(Br)c([N+](=O)[O-])n3)o2)c1O	14*	-13	-2	0	7	9	-2	-10
COc1ccccc1NS(=O)(=O)c1cccc(C(=O)NCC(c2ccco2)N(C)C)c1 (stereo not drawn)	14*	10	-3	0	11	-4	-1	0
CCCNC(=O)C1(C)CCCN(C(=O)c2cccnc2Oc2ccccc2)C1 (stereo not drawn)	14*	6	.	.	.	.	4	6
CC1CCCC(C)N1C(=O)COC(=O)Cc1c[nH]c2ccccc12 (stereo not drawn)	1	2	-2	0	2	-6	.	.
Cc1noc(/C=C/N(C)C)c1S(=O)(=O)N1CCCC(C(=O)Nc2ccccc2F)C1 (stereo not drawn)	2	-8	1	7	-4	23	.	.
CC(=O)Nc1ccc(S(=O)(=O)n2nc(-c3ccc(C)cc3)nc2N)cc1	14*	-4	-1	3	5	-8	-1	-5
Cc1c(N=Nc2ccc(O)cc2)c(=O)n(-c2ccccc2)n1C	-5	1	0	0	2	14	.	.
COc1ccc(CN2C(=O)c3cccc4cccc(c34)C2c2nc3ccccc3[nH]2)cc1 (stereo not drawn)	7	-3	.	.	.	.	.	.
O=C(OCC(=O)N1CCCc2ccccc21)c1cccc(C(F)(F)F)c1	15*	3	-2	0	1	-2	3	4
Cc1cnc(CNC(=O)c2ccc(OC3CCN(C(=O)C4CC4)CC3)cc2)cn1	-4	1	-1	2	1	20	.	.
Cc1ccc(/C=N/N2C(=O)C3C(C2=O)C2C=CC3C23CC3)o1 (stereo not drawn)	14*	-2	-4	1	-4	3	4	4
Nc1nc(N2C(=O)C3CC=CCC3C2=O)nn1-c1ccccc1 (stereo not drawn)	16*	-5	-3	0	8	-29	-2	-3
SMILES	Tn7 DDE FP	Tn6 DDE FP	CAL PDZ FP-1	GRK2 aptamer HTS	CAL PDZ FP-2	ARNT TACC3 PPI	DDE Tn7 confirm	Tn7 DDE ctr
CN(C(=O)c1cc(COc2c(F)cccc2F)on1)C1CCOC1 (stereo not drawn)	-5	-1	-1	0	2	7	.	.
Cn1c(NNC(=O)C2CCCCC2)cc(=O)n(C)c1=O	-3	3	-1	0	-3	-4	.	.
COc1ccc(C(=O)Nc2ccc(Nc3ccccc3)cc2)cc1[N+](=O)[O-]	-7	-5	0	1	5	-4	.	.
COc1ccccc1N1CCN(C(=O)c2oc3ccc(F)cc3c2C)CC1	16*	-4	-2	3	.	-22	0	-1
CC(=O)Nc1sc(C)c(C)c1C(=O)OCC(=O)Nc1ccccc1C(F)(F)F	16*	5	.	.	.	.	3	2
C=CC[C@@H](CC(=O)N(CCO)Cc1ccccc1)C(=O)N[C@H](COC(=O)[C@@H](CC=C)Cc1ccc(F)cc1)Cc1ccccc1	16*	3	0	2	2	-4	-1	-4
O=C(O)c1ccccc1C1=Nc2ccc(O)cc2Oc2cc(O)ccc21	35*	9	.	36	4	-2	5	-6
COc1ccc(/C=N/N2CCN(c3ccc(Cl)cc3)CC2)cc1O	15*	2	-1	0	-4	-9	2	-1
C[C@H](CO)N1C[C@H](C)[C@@H](CN(C)CC2CC2)Oc2ccc(NC(=O)NC3CCCCC3)cc2CC1=O	.	.	.	.	.	-3	.	.
NS(=O)(=O)c1ccc(CNC(=O)Cc2ccccc2[N+](=O)[O-])cc1	15*	2	0	0	-11	0	0	2
Cc1cc(-c2ccc(C(C)C)c(S(=O)(=O)Nc3ccccn3)c2)on1	18*	10	-1	1	2	3	-2	-7
c1ccc(-c2ccc(-c3ccccn3)nn2)nc1	-6	9	.	6	.	.	.	.
O=C(C1CCCN1S(=O)(=O)c1ccc(Br)s1)N1CCc2ccccc2C1 (stereo not drawn)	5	5	.	.	.	.	.	.
CCOC(=O)CSc1nc(NCc2ccco2)c2ccccc2n1	15*	-3	-1	0	.	-7	1	-2
Cc1[nH]n(-c2cccc3ccccc23)c(=O)c1/C=N/NC(=O)c1cccc([N+](=O)[O-])c1	-1	1	-3	2	-9	6	.	.
COc1ccc(N(CC(=O)NCc2ccc3c(c2)OCO3)S(=O)(=O)c2ccc(O)c(C(=O)O)c2)cc1	15*	2	0	.	-4	0	-2	-9
O=[N+]([O-])c1ccc(CP(=O)(c2ccccc2)c2ccccc2)cc1	14*	3	1	3	-4	-4	8	2
